Measured values: ChEMBL document CHEMBL4334465, “SAR Studies on Aromatic Acylhydrazone-Based Inhibitors of Fungal Sphingolipid Synthesis as Next-Generation Antifungal Agents” (J Med Chem, 2019)
Converted amounts (≈) assume the structure as drawn.

What was measured:
Candida parapsilosis [1] = assay: Antifungal activity against Candida parapsilosis assessed as FICI in presence of fluconazole; assay type: functional
Outline: (§1)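 Checkerboard combination scored by fractional inhibitory concentration index. Acylhydrazone serially diluted 16 to 0.015 μg/mL (11 dilutions). Partner drug in seven dilutions: fluconazole 12 to 0.19 μg/mL, amphotericin B 5 to 0.078 μg/mL, caspofungin, itraconazole or voriconazole 8 to 0.007 μg/mL.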

Cryptococcus neoformans [2] = assay: Fungicidal activity against Cryptococcus neoformans H99 measured up to 96 hrs by time-kill assay; assay type: functional, organism-based; settings: var grubii H99
Outline: (§2)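 Overnight C. neoformans washed in PBS and resuspended in HEPES-buffered YNB, pH 7.4. 2 × 10⁴ cells exposed to a range of drug concentrations in 10 mL with 0.5% DMSO final, at 37°C, 5% CO₂, shaking at 200 rpm. Aliquots sampled over 96 h, diluted and plated on YPD; CFU counted after 48 h at 30°C.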

Candida albicans [3] = assay: Antifungal activity against Candida albicans assessed as FICI in presence of fluconazole; assay type: functional; outline: as §1
Aspergillus fumigatus [4] = assay: Antifungal activity against Aspergillus fumigatus measured after 24 to 72 hrs; assay type: functional
Outline: (§3)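 Modified CLSI broth microdilution with inoculum per M27A3. Compounds were serially diluted 32 to 0.03 μg/mL. Media: C. neoformans in HEPES-buffered YNB without amino acids (pH 7.0, 2% glucose); Candida strains in YNB without ammonium sulfate or amino acids plus 1% asparagine (pH 7.0, 2% glucose); A. fumigatus in RPMI (pH 7.0, 2% glucose).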

HepG2 = assay: Cytotoxicity against human HepG2 cells after 24 to 48 hrs by MTT assay; assay type: functional; settings: read-out: LD50 (the source's name)
Outline: (§4)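 A549 and HepG2 kept in DMEM with 10% FBS and 1% pen-strep. At passage 7, seeded at 10⁵ cells/well and allowed to adhere 14 h. Compound added at 0.03–128 μg/mL, untreated wells as controls. Incubation 37°C, 5% CO₂ for 24 or 48 h. MTT (5 mg/mL in PBS) added for 4 h, formazan dissolved in DMSO, OD570.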

[5] = Selectivity index, ratio of LD50 for human A549 cells to MIC80 for Cryptococcus neoformans H99; assay type: toxicity; settings: read-out: Selectivity Index
Outline: (§5)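 SI = LD₅₀/MIC₈₀. Cytotoxicity: A549 or HepG2 cells (DMEM, 10% FBS, passage 7, 10⁵ cells/well) adhered 14 h, then exposed to 0.03–128 μg/mL for 24 or 48 h at 37°C, 5% CO₂; MTT 4 h, formazan dissolved in DMSO, read at 570 nm. MIC₈₀ against C. neoformans from broth microdilution in HEPES-buffered YNB, pH 7.0.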

Candida albicans [6] = assay: Antifungal activity against Candida albicans assessed as FICI in presence of caspofungin; assay type: functional; outline: as §1
Pichia kudriavzevii [7] = assay: Antifungal activity against Candida krusei 6258 assessed as FICI in presence of itraconazole; assay type: functional; outline: as §1
Aspergillus fumigatus [8] = assay: Antifungal activity against Aspergillus fumigatus assessed as FICI in presence of itraconazole; assay type: functional; outline: as §1
Cryptococcus neoformans [9] = assay: Antifungal activity against Cryptococcus neoformans H99 assessed as FICI in presence of amphotericin B; assay type: functional, var grubii H99; outline: as §1
Pichia kudriavzevii [10] = assay: Antifungal activity against fluconazole-resistant Candida krusei assessed as FICI in presence of caspofungin; assay type: functional
Outline: (§6)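 Checkerboard in 96-well plate. Test compound diluted 16 to 0.015 μg/mL (11 dilutions) against the partner drug in seven dilutions: fluconazole 12 to 0.19 μg/mL, caspofungin, itraconazole or voriconazole 8 to 0.007 μg/mL. Fractional inhibitory concentration index (FICI) calculated from the combinations.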

Candida parapsilosis [11] = assay: Antifungal activity against Candida parapsilosis assessed as FICI in presence of caspofungin; assay type: functional; outline: as §1
[Candida] auris [12] = Antifungal activity against Candida auris assessed as FICI in presence of itraconazole; assay type: functional, Candidozyma auris; outline: as §1
Candida parapsilosis [13] = assay: Antifungal activity against Candida parapsilosis measured after 24 to 72 hrs; assay type: functional; settings: Lodderomyces parapsilosis; outline: as §3
[Candida] auris [14] = Antifungal activity against Candida auris measured after 24 to 72 hrs; assay type: functional; settings: Candidozyma auris; outline: as §3
Pichia kudriavzevii [15] = assay: Antifungal activity against fluconazole-resistant Candida krusei assessed as FICI in presence of itraconazole; assay type: functional; outline: as §6
Cryptococcus neoformans [16] = assay: Antifungal activity against Cryptococcus neoformans H99 assessed as FICI in presence of itraconazole; assay type: functional, var grubii H99; outline: as §1
Cryptococcus neoformans [17] = assay: Fungicidal activity against Cryptococcus neoformans H99 measured after 72 hrs by time-kill assay; assay type: functional, var grubii H99; outline: as §2
Cryptococcus neoformans [18] = assay: Antifungal activity against Cryptococcus neoformans H99 assessed as FICI in presence of fluconazole; assay type: functional, var grubii H99; outline: as §1
Aspergillus fumigatus [19] = assay: Antifungal activity against Aspergillus fumigatus assessed as FICI in presence of voriconazole; assay type: functional; outline: as §1
Pichia kudriavzevii [20] = assay: Antifungal activity against Candida krusei 6258 assessed as FICI in presence of voriconazole; assay type: functional; outline: as §1
Candida albicans [21] = assay: Antifungal activity against Candida albicans assessed as FICI in presence of itraconazole; assay type: functional; outline: as §1
Pichia kudriavzevii [22] = assay: Antifungal activity against Candida krusei measured after 24 to 72 hrs; assay type: functional
Outline: (§7)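 MIC by modified CLSI broth microdilution. Candida strains grown in YNB without ammonium sulfate or amino acids with 1% asparagine, pH 7.0, 2% glucose. Inoculum per CLSI M27A3. Compound serially diluted 32 to 0.03 μg/mL. Incubation 37°C, 5% CO₂, 24–72 h, then OD450. MIC80 taken as the lowest concentration giving 80% growth inhibition versus untreated control.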

[Candida] auris [23] = Antifungal activity against Candida auris assessed as FICI in presence of caspofungin; assay type: functional, Candidozyma auris; outline: as §1
Cryptococcus neoformans [24] = assay: Antifungal activity against Cryptococcus neoformans H99 assessed as FICI in presence of voriconazole; assay type: functional, var grubii H99; outline: as §1
Pichia kudriavzevii [25] = assay: Antifungal activity against Candida krusei 6258 assessed as FICI in presence of fluconazole; assay type: functional; outline: as §1
Cryptococcus neoformans [26] = assay: Antifungal activity against Cryptococcus neoformans H99 measured after 24 to 72 hrs; assay type: functional; settings: var grubii H99; outline: as §3
[Candida] auris [27] = Antifungal activity against Candida auris assessed as FICI in presence of voriconazole; assay type: functional, Candidozyma auris; outline: as §1
[Candida] auris [28] = Antifungal activity against Candida auris assessed as FICI in presence of fluconazole; assay type: functional, Candidozyma auris; outline: as §1
Candida parapsilosis [29] = assay: Antifungal activity against Candida parapsilosis assessed as FICI in presence of voriconazole; assay type: functional; outline: as §1
[30] = Selectivity index, ratio of LD50 for human HepG2 cells to MIC80 for Cryptococcus neoformans H99; assay type: toxicity; settings: read-out: Selectivity Index; outline: as §5
Pichia kudriavzevii [31] = assay: Antifungal activity against multi-drug resistant Candida krusei measured after 24 to 72 hrs; assay type: functional; outline: as §7
Candida parapsilosis [32] = assay: Antifungal activity against Candida parapsilosis assessed as FICI in presence of itraconazole; assay type: functional; outline: as §1
Candida albicans [33] = assay: Antifungal activity against Candida albicans assessed as FICI in presence of voriconazole; assay type: functional; outline: as §1
Pichia kudriavzevii [34] = assay: Antifungal activity against Candida krusei 6258 assessed as FICI in presence of caspofungin; assay type: functional; outline: as §1
Aspergillus fumigatus [35] = assay: Antifungal activity against Aspergillus fumigatus assessed as FICI in presence of fluconazole; assay type: functional; outline: as §1
Candida albicans [36] = assay: Antifungal activity against Candida albicans measured after 24 to 72 hrs; assay type: functional; outline: as §3
Pichia kudriavzevii [37] = assay: Antifungal activity against fluconazole-resistant Candida krusei assessed as FICI in presence of voriconazole; assay type: functional; outline: as §6
Pichia kudriavzevii [38] = assay: Antifungal activity against fluconazole-resistant Candida krusei assessed as FICI in presence of fluconazole; assay type: functional; outline: as §6
A549 = assay: Cytotoxicity against human A549 cells after 24 to 48 hrs by MTT assay; assay type: functional; settings: read-out: LD50 (the source's name); outline: as §4

Structure (SMILES): O=C(N/N=C/c1cc(Br)ccc1O)c1ccc(Br)cc1Br
- fractional inhibitory concentration index (FICI) (Candida parapsilosis [1]): 1.015
- Activity (Cryptococcus neoformans [2]): Dose-dependent effect
- fractional inhibitory concentration index (FICI) (Candida albicans [3]): 2
- MIC80 (Aspergillus fumigatus [4]): > 16 µg/mL
- CC50 (HepG2): 64 µg/mL (≈ 134 µM)
- selectivity ratio [5]: 1070
- fractional inhibitory concentration index (FICI) (Candida albicans [6]): 0.502
- fractional inhibitory concentration index (FICI) (Pichia kudriavzevii [7]): 2.015
- fractional inhibitory concentration index (FICI) (Aspergillus fumigatus [8]): 0.484
- fractional inhibitory concentration index (FICI) (Cryptococcus neoformans [9]): 0.086
- fractional inhibitory concentration index (FICI) (Pichia kudriavzevii [10]): 2
- fractional inhibitory concentration index (FICI) (Candida parapsilosis [11]): 1.5
- fractional inhibitory concentration index (FICI) ([Candida] auris [12]): 1.016
- MIC80 (Candida parapsilosis [13]): 8 µg/mL (≈ 16.8 µM)
- MIC80 ([Candida] auris [14]): > 16 µg/mL
- fractional inhibitory concentration index (FICI) (Pichia kudriavzevii [15]): 0.375
- fractional inhibitory concentration index (FICI) (Cryptococcus neoformans [16]): 0.072
- MFC100 (Cryptococcus neoformans [17]): 0.06 µg/mL (≈ 0.126 µM)
- fractional inhibitory concentration index (FICI) (Cryptococcus neoformans [18]): 0.065
- fractional inhibitory concentration index (FICI) (Aspergillus fumigatus [19]): 0.515
- fractional inhibitory concentration index (FICI) (Pichia kudriavzevii [20]): 1.06
- fractional inhibitory concentration index (FICI) (Candida albicans [21]): 0.128
- MIC80 (Pichia kudriavzevii [22]): 8 µg/mL (≈ 16.8 µM)
- fractional inhibitory concentration index (FICI) ([Candida] auris [23]): 2
- fractional inhibitory concentration index (FICI) (Cryptococcus neoformans [24]): 0.072
- fractional inhibitory concentration index (FICI) (Pichia kudriavzevii [25]): 1.002
- MIC80 (Cryptococcus neoformans [26]): 0.06 µg/mL (≈ 0.126 µM)
- fractional inhibitory concentration index (FICI) ([Candida] auris [27]): 1.125
- fractional inhibitory concentration index (FICI) ([Candida] auris [28]): 2
- fractional inhibitory concentration index (FICI) (Candida parapsilosis [29]): 0.135
- selectivity ratio [30]: 1070
- MIC80 (Pichia kudriavzevii [31]): > 16 µg/mL
- fractional inhibitory concentration index (FICI) (Candida parapsilosis [32]): 2.098
- fractional inhibitory concentration index (FICI) (Candida albicans [33]): 0.256
- fractional inhibitory concentration index (FICI) (Pichia kudriavzevii [34]): 1.002
- fractional inhibitory concentration index (FICI) (Aspergillus fumigatus [35]): 2
- MIC80 (Candida albicans [36]): > 16 µg/mL
- fractional inhibitory concentration index (FICI) (Pichia kudriavzevii [37]): 1.063
- fractional inhibitory concentration index (FICI) (Pichia kudriavzevii [38]): 2
- CC50 (A549): 64 µg/mL (≈ 134 µM)
